Assay results published in ChEMBL document CHEMBL5126600, “Discovery of the First-in-Class G9a/GLP Covalent Inhibitors” (J Med Chem, 2022).
Calls of active or inactive are those of the source. The rule behind the calls is not given here.

What was measured:
[1] = molecular target: T1, Histone-lysine N-methyltransferase EHMT2 (Homo sapiens) (UniProt Q96KQ7); experiment: Inhibition of human G9a (913 to 1193 residues) assessed as covalent modification by measuring G9a adduct formation at 50 uM incubated for 1 hr by mass spectrometry relative to control
T1 sequence (whole entry): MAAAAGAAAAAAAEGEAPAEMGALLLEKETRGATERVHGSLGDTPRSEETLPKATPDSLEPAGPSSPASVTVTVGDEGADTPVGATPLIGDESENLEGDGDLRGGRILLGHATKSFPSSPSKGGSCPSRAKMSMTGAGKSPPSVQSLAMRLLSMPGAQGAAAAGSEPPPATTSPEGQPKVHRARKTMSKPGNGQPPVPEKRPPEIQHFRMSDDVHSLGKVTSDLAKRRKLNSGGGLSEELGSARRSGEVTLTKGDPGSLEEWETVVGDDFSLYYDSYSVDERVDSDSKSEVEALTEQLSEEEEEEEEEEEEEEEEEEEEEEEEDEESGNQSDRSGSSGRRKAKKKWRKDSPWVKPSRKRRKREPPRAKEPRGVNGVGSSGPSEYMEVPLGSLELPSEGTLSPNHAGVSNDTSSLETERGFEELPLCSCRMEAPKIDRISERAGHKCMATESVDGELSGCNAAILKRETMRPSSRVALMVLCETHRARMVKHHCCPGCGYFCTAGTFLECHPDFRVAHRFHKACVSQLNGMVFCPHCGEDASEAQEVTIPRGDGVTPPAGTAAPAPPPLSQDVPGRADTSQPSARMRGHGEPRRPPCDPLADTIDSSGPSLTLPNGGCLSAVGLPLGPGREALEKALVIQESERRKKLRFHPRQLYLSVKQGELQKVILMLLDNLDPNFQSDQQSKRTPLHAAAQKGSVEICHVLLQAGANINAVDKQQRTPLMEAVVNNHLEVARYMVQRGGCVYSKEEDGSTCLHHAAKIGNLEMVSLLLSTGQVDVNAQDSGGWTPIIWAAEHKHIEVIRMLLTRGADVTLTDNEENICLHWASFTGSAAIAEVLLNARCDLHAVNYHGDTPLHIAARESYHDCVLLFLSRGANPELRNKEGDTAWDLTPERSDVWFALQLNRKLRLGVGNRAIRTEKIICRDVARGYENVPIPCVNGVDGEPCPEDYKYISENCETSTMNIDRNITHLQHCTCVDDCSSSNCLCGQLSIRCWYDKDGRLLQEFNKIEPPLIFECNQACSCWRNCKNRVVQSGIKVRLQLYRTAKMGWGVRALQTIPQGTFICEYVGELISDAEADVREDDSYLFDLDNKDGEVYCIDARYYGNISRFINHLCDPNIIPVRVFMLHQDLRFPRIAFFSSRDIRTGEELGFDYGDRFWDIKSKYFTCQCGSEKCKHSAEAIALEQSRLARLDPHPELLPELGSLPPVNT
Summary of the method: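 Purified G9a or GLP catalytic domain (5 μM) in 50 mM Tris-HCl pH 7.5, 150 mM NaCl incubated with 50 μM compound or DMSO at room temperature (1 h, or 30 and 60 min in time course); intact mass by ESI LC/MS-TOF; adduct % = adduct/(protein + adduct) × 100.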

[2] = molecular target: T2, Histone-lysine N-methyltransferase EHMT2 (Homo sapiens, UniProt Q96KQ7); experiment: Inhibition of human G9a (913 to 1193 residues) using H3 peptide as substrate measured upto 45 mins in presence of SAM cofactor
T2 sequence (Q96KQ7 whole entry): T1 sequence (whole entry)

[3] = molecular target: T2, Histone-lysine N-methyltransferase EHMT2; experiment: Binding affinity to human G9a (913 to 1193 residues) assessed as dissociation constant by isothermal titration calorimetry method
Summary of the method: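 Initial 0.4 μL injection, then 13 injections of 500 μM compound from the syringe, stirred at 750 rpm. Experiment time about 50 min. Data fitted to a single binding site model. Mean ± SD of two independent measurements.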

[4] = molecular target: Histone-lysine N-methyltransferase, H3 lysine-36 specific (Homo sapiens) (UniProt Q96L73); experiment: Inhibition of N-terminal His-tagged NSD1 (1538 to 2696 residues) (unknown origin) expressed in baculovirus expression system at 1 uM using 3H-SAM as a substrate relative to control
Histone-lysine N-methyltransferase, H3 lysine-36 specific (Homo sapiens), sequence (Q96L73 whole entry, the tested form may be a part): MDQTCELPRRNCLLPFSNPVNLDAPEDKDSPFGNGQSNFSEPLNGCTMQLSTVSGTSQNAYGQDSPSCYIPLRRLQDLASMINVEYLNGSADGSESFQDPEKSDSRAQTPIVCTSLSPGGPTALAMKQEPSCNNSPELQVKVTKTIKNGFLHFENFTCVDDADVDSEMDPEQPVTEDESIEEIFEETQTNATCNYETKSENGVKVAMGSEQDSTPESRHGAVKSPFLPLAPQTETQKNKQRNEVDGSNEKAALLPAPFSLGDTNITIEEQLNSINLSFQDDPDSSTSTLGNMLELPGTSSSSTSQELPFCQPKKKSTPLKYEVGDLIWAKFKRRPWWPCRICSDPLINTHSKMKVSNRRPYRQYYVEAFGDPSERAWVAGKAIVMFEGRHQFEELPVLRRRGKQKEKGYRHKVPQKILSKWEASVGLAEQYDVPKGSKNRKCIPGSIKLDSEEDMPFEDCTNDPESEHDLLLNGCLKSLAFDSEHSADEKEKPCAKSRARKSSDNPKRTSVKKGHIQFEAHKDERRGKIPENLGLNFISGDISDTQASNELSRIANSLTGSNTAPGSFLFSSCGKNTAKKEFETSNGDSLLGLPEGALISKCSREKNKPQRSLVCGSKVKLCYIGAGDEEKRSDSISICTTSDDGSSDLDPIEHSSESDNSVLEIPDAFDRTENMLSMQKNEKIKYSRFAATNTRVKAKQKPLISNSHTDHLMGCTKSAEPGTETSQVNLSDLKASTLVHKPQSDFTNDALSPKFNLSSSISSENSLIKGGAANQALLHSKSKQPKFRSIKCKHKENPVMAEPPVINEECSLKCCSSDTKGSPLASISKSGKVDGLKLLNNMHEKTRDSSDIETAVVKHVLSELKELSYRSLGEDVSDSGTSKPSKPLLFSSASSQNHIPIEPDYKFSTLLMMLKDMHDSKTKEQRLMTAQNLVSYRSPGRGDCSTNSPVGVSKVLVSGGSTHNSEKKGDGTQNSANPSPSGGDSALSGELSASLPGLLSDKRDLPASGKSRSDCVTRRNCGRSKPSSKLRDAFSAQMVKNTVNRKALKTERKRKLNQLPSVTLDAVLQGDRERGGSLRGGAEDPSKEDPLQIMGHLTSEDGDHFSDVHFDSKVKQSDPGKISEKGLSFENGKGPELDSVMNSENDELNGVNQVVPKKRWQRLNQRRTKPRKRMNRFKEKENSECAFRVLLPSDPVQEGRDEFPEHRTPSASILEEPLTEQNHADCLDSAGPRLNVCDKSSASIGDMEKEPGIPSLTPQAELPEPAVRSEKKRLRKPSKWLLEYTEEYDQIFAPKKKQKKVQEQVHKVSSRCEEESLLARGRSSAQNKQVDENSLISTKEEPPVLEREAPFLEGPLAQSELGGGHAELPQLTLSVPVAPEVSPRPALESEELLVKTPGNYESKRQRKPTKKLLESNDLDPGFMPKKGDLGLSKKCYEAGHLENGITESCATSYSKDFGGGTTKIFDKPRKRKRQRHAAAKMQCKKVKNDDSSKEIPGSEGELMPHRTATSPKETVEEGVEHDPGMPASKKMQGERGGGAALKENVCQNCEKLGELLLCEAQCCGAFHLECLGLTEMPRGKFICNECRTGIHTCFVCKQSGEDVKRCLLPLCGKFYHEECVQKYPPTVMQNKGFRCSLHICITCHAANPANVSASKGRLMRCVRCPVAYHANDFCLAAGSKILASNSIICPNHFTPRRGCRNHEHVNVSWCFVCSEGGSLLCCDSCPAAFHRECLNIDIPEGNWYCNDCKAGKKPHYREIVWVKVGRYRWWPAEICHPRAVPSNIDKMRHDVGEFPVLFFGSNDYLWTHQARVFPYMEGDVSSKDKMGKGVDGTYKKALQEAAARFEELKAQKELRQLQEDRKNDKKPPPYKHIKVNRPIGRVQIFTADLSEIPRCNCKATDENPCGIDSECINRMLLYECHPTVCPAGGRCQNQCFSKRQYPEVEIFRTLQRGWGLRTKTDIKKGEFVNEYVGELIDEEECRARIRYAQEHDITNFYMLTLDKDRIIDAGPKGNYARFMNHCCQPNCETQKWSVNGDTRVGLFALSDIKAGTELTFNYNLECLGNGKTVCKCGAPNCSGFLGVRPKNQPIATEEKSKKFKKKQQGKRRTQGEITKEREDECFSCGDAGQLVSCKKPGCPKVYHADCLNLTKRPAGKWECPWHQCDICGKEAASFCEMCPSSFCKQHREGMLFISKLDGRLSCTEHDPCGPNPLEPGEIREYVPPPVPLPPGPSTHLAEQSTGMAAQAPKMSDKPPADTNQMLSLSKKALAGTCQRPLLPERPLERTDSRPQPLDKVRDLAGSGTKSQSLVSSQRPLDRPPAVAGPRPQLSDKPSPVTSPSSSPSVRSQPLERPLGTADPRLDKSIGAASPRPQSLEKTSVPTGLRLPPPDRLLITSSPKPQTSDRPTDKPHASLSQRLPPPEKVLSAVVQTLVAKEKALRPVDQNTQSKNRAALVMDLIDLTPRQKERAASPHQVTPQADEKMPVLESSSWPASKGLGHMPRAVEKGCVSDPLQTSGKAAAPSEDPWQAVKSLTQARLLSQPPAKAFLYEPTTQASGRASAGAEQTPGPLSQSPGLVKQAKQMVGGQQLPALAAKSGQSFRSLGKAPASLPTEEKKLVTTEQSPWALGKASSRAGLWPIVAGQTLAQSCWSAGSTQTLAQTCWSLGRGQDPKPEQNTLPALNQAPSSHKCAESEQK
Summary of the method: (§1)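 Contracted 3H-SAM methyl-transfer scintillation proximity assay against a panel of methyltransferases; compound tested at 1 μM in duplicate; inhibition expressed as percent of control enzyme activity.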

[5] = molecular target: Protein arginine N-methyltransferase 1 (Homo sapiens) (UniProt Q99873); experiment: Inhibition of N-terminal GST tagged PRMT1 (2 to 371 residues) (unknown origin) expressed in Escherichia coli at 1 uM using 3H-SAM as a substrate relative to control; summary of the method: as §1
Protein arginine N-methyltransferase 1 (Homo sapiens), sequence (Q99873 whole entry, looked up, the tested form may be a part): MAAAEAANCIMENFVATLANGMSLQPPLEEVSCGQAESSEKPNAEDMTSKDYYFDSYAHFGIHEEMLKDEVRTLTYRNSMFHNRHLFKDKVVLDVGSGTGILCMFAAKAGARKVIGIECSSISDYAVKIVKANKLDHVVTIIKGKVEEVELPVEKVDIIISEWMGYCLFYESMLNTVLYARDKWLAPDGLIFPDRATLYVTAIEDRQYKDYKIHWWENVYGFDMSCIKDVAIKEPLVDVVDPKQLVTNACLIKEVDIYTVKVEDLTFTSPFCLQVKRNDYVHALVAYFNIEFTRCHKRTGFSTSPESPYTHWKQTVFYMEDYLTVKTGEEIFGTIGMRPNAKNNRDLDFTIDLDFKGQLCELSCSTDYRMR

[6] = molecular target: Histone-arginine methyltransferase CARM1 (Homo sapiens) (UniProt Q86X55); experiment: Inhibition of N-terminal GST-tagged PRMT4 (2 to 608 residues)(unknown origin) expressed in Escherichia coli at 1 uM using 3H-SAM as a substrate relative to control; summary of the method: as §1
[7] = molecular target: PRMT5/MEP50 complex (Homo sapiens) (UniProt O14744+Q9BQA1); experiment: Inhibition of recombinant human N-terminal Flag-tagged PRMT5 (2 to 637 residues)/N-terminal His-tagged MEP50 (2 to 342 residues) expressed in baculovirus expression system at 1 uM using 3H-SAM as a substrate relative to control; summary of the method: as §1
[8] = molecular target: Protein arginine N-methyltransferase 6 (Homo sapiens) (UniProt Q96LA8); experiment: Inhibition of N-terminal His-tagged full-length recombinant PRMT6 (2 to 375 residues) (unknown origin) expressed in baculovirus expression system at 1 uM using 3H-SAM as a substrate relative to control; summary of the method: as §1
Protein arginine N-methyltransferase 6 (Homo sapiens), sequence (Q96LA8 whole entry, looked up, the tested form may be a part): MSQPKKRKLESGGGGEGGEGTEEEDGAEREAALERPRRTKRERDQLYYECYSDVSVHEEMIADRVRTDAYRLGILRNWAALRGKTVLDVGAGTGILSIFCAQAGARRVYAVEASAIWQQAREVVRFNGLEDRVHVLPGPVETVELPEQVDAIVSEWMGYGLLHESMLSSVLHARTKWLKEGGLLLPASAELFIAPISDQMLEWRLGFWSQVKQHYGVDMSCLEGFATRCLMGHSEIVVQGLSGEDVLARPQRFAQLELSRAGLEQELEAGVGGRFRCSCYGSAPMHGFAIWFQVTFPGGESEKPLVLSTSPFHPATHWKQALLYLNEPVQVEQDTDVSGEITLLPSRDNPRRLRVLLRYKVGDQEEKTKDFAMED

[9] = molecular target: Protein arginine N-methyltransferase 7 (Homo sapiens) (UniProt Q9NVM4); experiment: Inhibition of N-terminal His-tagged full-length recombinant human PRMT7 (2 to 692 residues) expressed in baculovirus expression system at 1 uM using 3H-SAM as a substrate relative to control; summary of the method: as §1
Protein arginine N-methyltransferase 7 (Homo sapiens), sequence (Q9NVM4 whole entry, the tested form may be a part): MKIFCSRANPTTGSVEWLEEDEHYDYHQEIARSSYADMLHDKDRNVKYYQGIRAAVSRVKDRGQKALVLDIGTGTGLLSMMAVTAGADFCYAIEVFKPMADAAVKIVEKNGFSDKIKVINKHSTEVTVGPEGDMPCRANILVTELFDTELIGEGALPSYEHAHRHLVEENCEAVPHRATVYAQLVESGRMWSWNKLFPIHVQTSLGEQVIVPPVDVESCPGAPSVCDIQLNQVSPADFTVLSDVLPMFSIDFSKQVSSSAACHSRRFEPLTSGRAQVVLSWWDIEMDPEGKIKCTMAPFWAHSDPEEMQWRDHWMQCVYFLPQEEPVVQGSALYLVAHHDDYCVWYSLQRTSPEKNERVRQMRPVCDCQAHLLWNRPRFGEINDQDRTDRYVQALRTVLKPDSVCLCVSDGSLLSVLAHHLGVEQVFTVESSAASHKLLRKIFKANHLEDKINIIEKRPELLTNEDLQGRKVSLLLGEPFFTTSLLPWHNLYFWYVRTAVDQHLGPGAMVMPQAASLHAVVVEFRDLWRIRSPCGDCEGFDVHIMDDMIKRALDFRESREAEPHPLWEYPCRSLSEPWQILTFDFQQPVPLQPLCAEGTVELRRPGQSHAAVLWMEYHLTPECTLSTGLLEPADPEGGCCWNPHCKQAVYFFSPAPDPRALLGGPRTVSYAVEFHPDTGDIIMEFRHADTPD

[10] = molecular target: Histone-lysine N-methyltransferase SMYD3 (Homo sapiens) (UniProt Q9H7B4); experiment: Inhibition of recombinant human C-terminal His-tagged SMYD3 (2 to 428 residues) expressed in Sf9 insect cells at 1 uM using 3H-SAM as a substrate relative to control; summary of the method: as §1
Histone-lysine N-methyltransferase SMYD3 (Homo sapiens), sequence (Q9H7B4 whole entry, the tested form may be a part): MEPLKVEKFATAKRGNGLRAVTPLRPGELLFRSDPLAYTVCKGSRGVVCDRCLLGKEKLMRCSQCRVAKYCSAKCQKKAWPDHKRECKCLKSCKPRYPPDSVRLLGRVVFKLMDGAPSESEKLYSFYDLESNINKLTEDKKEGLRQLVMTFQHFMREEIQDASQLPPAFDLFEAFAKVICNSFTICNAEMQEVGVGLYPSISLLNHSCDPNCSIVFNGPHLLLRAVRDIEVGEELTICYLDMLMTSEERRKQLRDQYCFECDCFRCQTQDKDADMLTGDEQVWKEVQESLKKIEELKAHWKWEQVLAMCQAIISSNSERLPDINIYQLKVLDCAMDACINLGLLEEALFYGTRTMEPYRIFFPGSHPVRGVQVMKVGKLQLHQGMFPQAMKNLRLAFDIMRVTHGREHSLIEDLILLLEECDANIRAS

[11] = molecular target: Histone-lysine N-methyltransferase SUV39H1 (Homo sapiens) (UniProt O43463); experiment: Inhibition of N-terminal fusion protein with C-terminal His-tagged SUV39H1 (44 to 412 residues) (unknown origin) expressed in Escherichia coli at 1 uM using 3H-SAM as a substrate relative to control; summary of the method: as §1
Histone-lysine N-methyltransferase SUV39H1 (Homo sapiens), sequence (O43463 whole entry, the tested form may be a part): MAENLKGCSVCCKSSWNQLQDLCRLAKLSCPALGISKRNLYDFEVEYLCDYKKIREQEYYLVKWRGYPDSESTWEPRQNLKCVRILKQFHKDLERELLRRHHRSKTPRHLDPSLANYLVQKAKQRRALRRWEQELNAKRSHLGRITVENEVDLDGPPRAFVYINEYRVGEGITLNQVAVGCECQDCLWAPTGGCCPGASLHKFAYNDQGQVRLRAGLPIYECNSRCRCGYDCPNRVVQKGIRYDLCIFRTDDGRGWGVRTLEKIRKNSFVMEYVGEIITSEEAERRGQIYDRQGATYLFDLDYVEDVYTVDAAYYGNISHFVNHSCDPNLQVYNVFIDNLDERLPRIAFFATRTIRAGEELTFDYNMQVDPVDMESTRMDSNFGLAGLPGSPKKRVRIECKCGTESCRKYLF

K562 = experiment: Down regulation of H3K9 dimethylation in human K562 cells at 0.2 to 5 uM incubated for 48 hrs by Western blot analysis; assay type: functional, cell-based; settings: dose 0.2-5 µM
[12] = molecular target: Histone-lysine N-methyltransferase EHMT1 (Homo sapiens) (UniProt Q9H9B1); experiment: Inhibition of human GLP (982 to 1266 residues) using H3 peptide as substrate in presence of SAM cofactor by scintillation counting method; settings: time 5-45 min, TDE = time-dependent effect
Summary of the method: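 Contracted scintillation proximity assay following 3H-methyl transfer from SAM (1 μM) to H3 peptide (0.05 μM) by G9a or GLP (5 nM each), with preincubation times of 5, 15 or 45 min; four replicates.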

inhibition [1]: 50%
IC50 [2]: 100 nM
Kd [3]: 44 nM
inhibition [4]: < 50%
inhibition [5]: < 50%
inhibition [6]: < 50%
inhibition [7]: < 50%
inhibition [8]: < 50%
inhibition [9]: < 50%
inhibition [10]: < 50%
inhibition [11]: < 50%
inhibition [12]: Tde
Structure (SMILES): C=CC(=O)Nc1cc(NC2CCN(C(C)C)CC2)c2cc(OC)c(OCCCN3CCCC3)cc2n1
Activity (K562): Active
